Data: ChEMBL document CHEMBL4665656, “Toxicity, bioactivity, release of HS in vivo and pharmaco-kinetics of HS-donors with thiophosphamide structure” (Eur J Med Chem, 2019)
Calls of active or inactive are those of the source. No cut-off for these calls is given here.

How the values were obtained:
[1] = Toxicity in zebra fish assessed as hatching rate at 0.5 uM measured after 120 hpf by microscopic analysis; parameters: species or system Danio rerio; conditions: zebrafish
[2] = Toxicity in Wistar rat assessed as large and inflamed nucleus in spleen at 0.01 mmol/kg, ip administered for 14 days; assay type: organism-based; conditions: in vivo, 336 h, time 14 day
Procedure, shortened: (§1)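 Wistar rats (6/group) dosed ip daily for 14 days with compound in 10% DMSO; vehicle controls received 10% DMSO. Liver, kidney and spleen were fixed in 4% glutaraldehyde, sectioned, H-E stained and examined microscopically.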

A549 = assay: Cytotoxicity in human A549 cells assessed as growth inhibition incubated for 24 hrs by MTT assay; assay type: functional, cell-based; conditions: A549, 24 h
Procedure, shortened: (§2)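 Cells were grown in RPMI 1640 with 10% FBS at 37 °C and 10% CO2, seeded at 6×10^3 cells/well. Exposure was 24 h, with viability by MTT, in triplicate cultures. IC50 was reported as mean ± SD.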

HT-29 = assay: Cytotoxicity in human HT-29 cells assessed as growth inhibition incubated for 24 hrs by MTT assay; assay type: functional, cell-based; conditions: HT-29, 24 h; procedure, shortened: as §2
H9c2 [3] = assay: Cardioprotective activity against H2O2- induced toxicity in rat H9c2 cells assessed as increase in survival rate at 50 uM incubated for 8 hrs co-treated with 200 uM H2O2 measured after 24 hrs by MTT assay relative to control; assay type: functional
Procedure, shortened: (§3)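 H9c2 cardiomyocytes injured with H2O2 (50, 200 or 400 µM) for 8 h together with compound (10–100 µM). Survival rate measured against the H2O2 model group. Six independent experiments, mean ± sd.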

[4] = Retention time of compound in serum by LC-MS analysis; assay type: physicochemical, cell-free
Procedure, shortened: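 Compound incubated in PBS pH 7.4 or in serum, sampled every 12 h over 36 h, and analysed by LC-MS for parent and product peaks.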

[5] = Drug metabolism in Wistar rat liver homogenate assessed as metabolite 3b retention time incubated for 36 hrs by LC-MS analysis; assay type: ADME, tissue-based; conditions: tissue homogenate
[6] = Induction of H2S generation assessed as half life at 150 uM incubated at 22 degC and pH 7.4 by fluorescence spectrophotometry; assay type: functional
Procedure, shortened: (§4)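 Donor at 150 µM final, mixed with 200 µM sulfonyl-azide fluorescent probe in buffer/acetonitrile (1:9) at set pH. Cuvette held in a water bath at 22 °C or 37 °C, with fluorescence read three times at intervals. H2S was quantified from a Na2S standard curve (0–200 µM, probe 200 µM).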

[7] = Induction of H2S generation assessed as Cmax Induction of H2S generation assessed as Cmax at 150 uM incubated at 37 degC and pH 7.4 by fluorescence spectrophotometry; assay type: functional; procedure, shortened: as §4
[8] = Acute toxicity in juvenile zebrafish assessed as decrease in locomotor activity measured as swimming distance at 10 uM measured at 144 hpf; parameters: species or system Danio rerio; conditions: in vivo, dose […]
Procedure, shortened: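 Wild-type AB zebrafish bred at 28 °C on a 14 h/10 h light cycle; normally developing embryos were selected at 4 hpf. Total swimming distance of juveniles was recorded over 5 min under visible light. DMF (1:1000) was the vehicle control, n = 100, three independent experiments, mean ± SD.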

H9c2 [9] = assay: Cardioprotective activity against H2O2- induced toxicity in rat H9c2 cells assessed as effect on cell morphology at 50 uM incubated for 8 hrs co-treated with 50 uM H2O2 measured after 24 hrs […]; assay type: functional, cell-based
Procedure, shortened: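 H9c2 cells in 24-well plates treated with H2O2 (50, 200 or 400 µM) for 8 h plus compound 50 µM, 24 h total. Cells were stained with Giemsa for 30 min and morphology examined by microscopy.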

[10] = Induction of H2S generation assessed as Cmax at 150 uM incubated at 22 degC and pH 5 by fluorescence spectrophotometry; assay type: functional; procedure, shortened: as §4
[11] = Induction of H2S generation assessed as Cmax at 150 uM incubated at 37 degC and pH 5 by fluorescence spectrophotometry; assay type: functional; procedure, shortened: as §4
[12] = Toxicity in Wistar rat assessed as damaged glomeruli, marked gaps and swollen proximal convoluted tubules at 0.01 mmol/kg, ip administered for 14 days; assay type: organism-based; conditions: in vivo, 336 h, time 14 day; procedure, shortened: as §1
[13] = Toxicity in zebra fish assessed as decrease in hatching rate at <=20 uM measured after 120 hpf by microscopic analysis relative control; parameters: species or system Danio rerio; scale not given: the % may be the effect or the level left; conditions: zebrafish, 5 µM
[14] = Induction of H2S generation assessed as half life at 150 uM incubated at 37 degC and pH 1.2 by fluorescence spectrophotometry; assay type: functional; procedure, shortened: as §4
[15] = Toxicity in zebra fish embryo assessed as decrease in spontaneous movement at 5 uM measured after 24 hpf by microscopic analysis; parameters: species or system Danio rerio; conditions: zebrafish
Procedure, shortened: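 Normal AB embryos were exposed to compound or DMF vehicle (1:1000) from 4 to 24 hpf. Ten embryos per group were chosen at random. Spontaneous movement was recorded for 5 min under a stereoscopic dissecting microscope and expressed as frequency per min. Values are mean ±SD of three independent experiments.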

H9c2 [16] = assay: Cardioprotective activity against H2O2- induced toxicity in rat H9c2 cells assessed as increase in survival rate at 50 uM incubated for 8 hrs co-treated with 50 uM H2O2 measured after 24 hrs by MTT assay relative to control; assay type: functional; procedure, shortened: as §3
[17] = Toxicity in Wistar rat assessed as effect on platelet level at 0.01 mmol/kg, ip, administered daily for 14 days (reference value: 8.57 10^9/L); conditions: in vivo, 336 h, time 14 day
[18] = Toxicity in Wistar rat assessed as effect on WBC level at 0.01 mmol/kg, ip, administered daily for 14 days (reference value: 5.82 10^9/L); conditions: in vivo, 336 h, time 14 day
[19] = Toxicity in Wistar rat assessed as effect on hemoglobin level at 0.01 mmol/kg, ip, administered daily for 14 days (reference value: 98 g/l); conditions: in vivo, 336 h, time 14 day
[20] = Toxicity in Wistar rat assessed as congested central venous and hepatic sinuses and swollen hepatocytes at 0.01 mmol/kg, ip administered for 14 days; assay type: organism-based; conditions: in vivo, 336 h, time 14 day; procedure, shortened: as §1
[21] = Toxicity in Wistar rat assessed as effect on RBC level at 0.01 mmol/kg, ip, administered daily for 14 days (reference value: […]); conditions: in vivo, 336 h, time 14 day
[22] = Cytotoxicity against mouse RAW264.7 cells assessed as cell viability at 20 to 100 microM after 24 hrs by MTT assay; assay type: cell-based; conditions: dose 20-100 µM, read-out: Activity
Procedure, shortened: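 RAW264.7 macrophages in high-glucose DMEM with 10% heat-inactivated FBS, 37 °C, 5% CO2. LPS 1 µg/mL with or without compound (20 and 100 µM) for 24 h. Then MTT 4 h, formazan dissolved in DMSO, A570, expressed as % of control.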

[23] = Induction of H2S generation assessed as Cmax at 150 uM incubated at 37 degC and pH 1.2 by fluorescence spectrophotometry; assay type: functional; procedure, shortened: as §4
[24] = Induction of H2S generation assessed as half life at 150 uM incubated at 37 degC and pH 8 by fluorescence spectrophotometry; assay type: functional; procedure, shortened: as §4
[25] = Toxicity in zebra fish assessed as decrease in survival rate at <=20 uM measured after 120 hpf by microscopic analysis relative control; parameters: species or system Danio rerio; conditions: zebrafish
Procedure, shortened: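 Wild-type AB zebrafish embryos were checked at 4 hpf, and normally developed ones were used. There were 100 embryos per group, split into three replicates, one per well in 200 µL solution under sealing film. Mortality was recorded at 24–168 hpf. Vehicle control was DMF diluted 1:1000. Values are mean ±SD of three independent experiments.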

SMILES | Activity [1] | Activity [2] | IC50 (A549) [µM] | IC50 (HT-29) [µM] | Activity (H9c2 [3]) [%] | Retention_time [4] [min] | Retention_time [5] [min] | T1/2 [6] [min] | Cmax [7] [µM] | Activity [8] [mm] | Activity (H9c2 [9]) | Cmax [10] [µM] | Cmax [11] [µM] | Activity [12] | Activity [13] [%] | T1/2 [14] [min] | Activity [15] | Activity (H9c2 [16]) [%] | Activity [17] | Activity [18] | also measured
S=P1(c2ccccc2)NCCCO1 (centres undefined) | Non-Toxic | Toxic | 886 | 1050 | 13.9 | 9.647 | 8.63 | 36.8 | 26.5 | 257 | Active | 24.9 | 35.8 | Toxic | 50 | 35.4 | Toxic | 17.1 | 628 10^9/L | 3.23 10^9/L | Activity [19]: 190 g/L; Activity [20]: Toxic; Activity [21]: 8.42 10^12/L; viability at 24 h [22]: 70%; Cmax [23]: 34.8 µM; T1/2 [24]: 34.9 min; Activity [25]: 50%
O=C([O-])[C@H](Cc1cc2ccccc2[nH]1)NP([O-])(=S)c1ccccc1.[Li+].[Li+] (some centres undefined) | Non-Toxic | Toxic | 433 | 742 | 30.1 | 8.06 | 7.9 | 6.97 | 124 | 216 | Active | 117 | 124 | Toxic | 50 | 1.51 | Toxic | 25.5 | 530 10^9/L | 4.01 10^9/L | Activity [19]: 168 g/L; Activity [20]: Toxic; Activity [21]: 5.98 10^12/L; viability at 24 h [22]: 70%; Cmax [23]: 124 µM; T1/2 [24]: 7.85 min; Activity [25]: 50%
